In ChEMBL document CHEMBL4433206, “Novel Lysine-Based Thioureas as Mechanism-Based Inhibitors of Sirtuin 2 (SIRT2) with Anticancer Activity in a Colorectal Cancer Murine Model” (J Med Chem, 2019):
Active and inactive are the calls of the source. No cut-off for these calls is given here.

Legend:
[1] = target: T1, NAD-dependent protein deacetylase sirtuin-3, mitochondrial (Homo sapiens, UniProt Q9NTG7); experiment: Inhibition of human SIRT3 assessed as reduction in deacetylase activity using acetylated H3K9 as substrate preincubated for 15 mins followed by substrate addition and measured after 15 mins by UV-HPLC analysis
T1 sequence (Q9NTG7 whole entry): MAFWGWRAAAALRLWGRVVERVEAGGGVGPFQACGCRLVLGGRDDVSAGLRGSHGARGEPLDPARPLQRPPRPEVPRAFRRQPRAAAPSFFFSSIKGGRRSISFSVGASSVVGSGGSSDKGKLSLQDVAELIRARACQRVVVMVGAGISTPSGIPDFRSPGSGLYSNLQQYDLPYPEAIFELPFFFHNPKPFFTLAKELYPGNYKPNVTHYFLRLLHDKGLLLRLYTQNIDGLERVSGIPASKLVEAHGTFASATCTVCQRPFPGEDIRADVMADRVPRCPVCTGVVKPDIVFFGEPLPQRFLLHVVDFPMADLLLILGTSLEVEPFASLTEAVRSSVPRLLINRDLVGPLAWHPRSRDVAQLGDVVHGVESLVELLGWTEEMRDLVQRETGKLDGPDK

[2] = Cytotoxicity against human HME1 cells after 72 hrs by CellTiter-Blue assay; assay type: cell-based
How it was run: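 Cells were seeded per well (HCT116 1000; MDA-MB-231, MDA-MB-468, NCI-H23, A549, SW948 2000; MCF7, BxPC-3, HME1 3000) and left 20 h at 37 °C. Inhibitor was added at 1–100 μM final for 72 h at 37 °C. CellTiter-Blue was then added for 4 h, and fluorescence was read at ex 560/em 590 nm.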

[3] = target: T2, NAD-dependent protein deacetylase sirtuin-2 (Homo sapiens) (UniProt Q8IXJ6); experiment: Inhibition of SIRT2 in human HCT116 cells assessed as increase in alpha-tubulin acetylation at 25 uM incubated for 6 hrs by DAPI staining-based laser scanning confocal microscopic analysis; assay type: cell-based
T2 sequence (whole entry): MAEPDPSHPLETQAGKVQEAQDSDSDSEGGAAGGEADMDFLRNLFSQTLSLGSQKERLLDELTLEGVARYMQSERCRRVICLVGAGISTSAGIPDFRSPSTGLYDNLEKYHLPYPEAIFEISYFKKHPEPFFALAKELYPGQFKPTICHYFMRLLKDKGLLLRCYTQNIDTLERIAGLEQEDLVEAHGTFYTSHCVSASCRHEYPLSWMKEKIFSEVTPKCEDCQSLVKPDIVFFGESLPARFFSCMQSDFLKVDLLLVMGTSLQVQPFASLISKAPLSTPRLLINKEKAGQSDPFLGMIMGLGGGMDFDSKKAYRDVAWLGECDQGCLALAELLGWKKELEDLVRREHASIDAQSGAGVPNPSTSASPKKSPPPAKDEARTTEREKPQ
How it was run: (§1)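 HCT116 cells were seeded at 400 000 on poly-D-lysine-coated glass-bottom dishes and grown 24 h. Cells were treated with DMSO or inhibitor for 6 h at 37 °C, fixed in ice-cold methanol, and blocked in TBS/0.1% Triton X-100/5% BSA. They were stained with anti-acetyl α-tubulin (1:100, overnight, 4 °C), then Cy3 anti-mouse, and mounted with DAPI. Imaging was by confocal microscopy.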

[4] = target: T3, NAD-dependent protein deacetylase sirtuin-1 (Homo sapiens) (UniProt Q96EB6); experiment: Inhibition of SIRT1 in Trichostatin A treated human HCT116 cells assessed as increase in acetylated p53 K382 level after 6 hrs by Western blot analysis
T3 sequence (whole entry): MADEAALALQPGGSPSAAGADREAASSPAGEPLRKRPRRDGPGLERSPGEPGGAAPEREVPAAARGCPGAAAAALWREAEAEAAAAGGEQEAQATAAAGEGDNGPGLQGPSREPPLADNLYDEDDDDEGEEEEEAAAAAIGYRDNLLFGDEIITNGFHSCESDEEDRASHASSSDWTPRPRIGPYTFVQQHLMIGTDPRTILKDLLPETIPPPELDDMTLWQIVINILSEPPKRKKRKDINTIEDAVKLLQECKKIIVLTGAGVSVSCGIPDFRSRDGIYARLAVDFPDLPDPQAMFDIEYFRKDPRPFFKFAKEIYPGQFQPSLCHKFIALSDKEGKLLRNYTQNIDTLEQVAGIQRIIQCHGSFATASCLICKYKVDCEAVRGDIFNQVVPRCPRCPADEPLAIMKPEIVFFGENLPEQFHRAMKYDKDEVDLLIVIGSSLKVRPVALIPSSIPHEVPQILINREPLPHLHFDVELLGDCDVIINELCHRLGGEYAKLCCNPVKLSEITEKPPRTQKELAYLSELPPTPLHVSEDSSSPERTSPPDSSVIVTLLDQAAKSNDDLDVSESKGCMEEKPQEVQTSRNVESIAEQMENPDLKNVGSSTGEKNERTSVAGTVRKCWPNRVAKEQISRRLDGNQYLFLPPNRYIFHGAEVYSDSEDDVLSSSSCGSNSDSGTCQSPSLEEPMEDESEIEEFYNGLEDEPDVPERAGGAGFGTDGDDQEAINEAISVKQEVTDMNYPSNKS
How it was run: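 HCT116 cells were seeded at 400 000 per well, grown 24 h, then cotreated with 400 nM TSA and inhibitor (25 μM, or 10–50 μM) for 6 h at 37 °C. Cells were lysed in 4% SDS buffer, pH 7.4. 50 μg of lysate was resolved by 12% SDS-PAGE and blotted for acetyl-p53 K382 antibody, with β-actin as loading control. Detection was by ECL.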

[5] = target: T3, NAD-dependent protein deacetylase sirtuin-1 (Homo sapiens); experiment: Inhibition of SIRT1 in human HCT116 cells assessed as increase in acetylated p53 K382 level at 25 uM after 6 hrs by Western blot analysis; assay type: cell-based
[6] = species: Homo sapiens; experiment: Selectivity ratio of IC50 for human SIRT1 to IC50 for recombinant human N-terminal His6-tagged/SUMO-fused SIRT2 (38 to 356 residues) expressed in Escherichia coli BL21
How it was run: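 Purified human sirtuin (SIRT1 0.05 μM, SIRT2 0.2 μM) in 20 mM Tris, 1 mM NAD⁺, 1 mM DTT, pH 8.0 was preincubated with inhibitor (0.002–417 μM, duplicate, DMSO control) for 15 min at 37 °C. Acetyl-H3K9 peptide (10 μM) was then added, and the reaction ran at 37 °C (SIRT1 3 min, SIRT2 6 min; 10–18% conversion). It was quenched with HCl/acetic acid and analysed by reverse-phase HPLC with UV at 215/326 nm.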

[7] = target: T4, NAD-dependent protein deacetylase sirtuin-1 (Homo sapiens, UniProt Q96EB6); experiment: Inhibition of human SIRT1 deacetylase activity using acetylated H3K9 as substrate preincubated for 15 mins followed by substrate addition and measured after 3 mins by UV-HPLC analysis
T4 sequence (Q96EB6 whole entry): T3 sequence (whole entry)

[8] = target: T2, NAD-dependent protein deacetylase sirtuin-2 (Homo sapiens); experiment: Inhibition of SIRT2 in human HCT116 cells assessed as increase in alpha-tubulin acetylation at 50 uM incubated for 6 hrs by DAPI staining-based laser scanning confocal microscopic analysis; assay type: cell-based; how it was run: as §1
[9] = target: T5, NAD-dependent protein deacetylase sirtuin-2 (Homo sapiens, UniProt Q8IXJ6); experiment: Inhibition of recombinant human N-terminal His6-tagged/SUMO-fused SIRT2 (38 to 356 residues) expressed in Escherichia coli BL21 assessed as reduction in deacetylase activity using acetylated H3K9 as substrate preincubated for 15 mins followed by substrate addition and measured after 6 mins by UV-HPLC analysis
T5 sequence (Q8IXJ6 whole entry): T2 sequence (whole entry)

Compound | IC50 [1] [µM] | inhibition [3] | inhibition [4] | inhibition [5] | Ratio IC50 [6] | IC50 [7] [µM] | inhibition [8] | IC50 [9] [µM] | Activity [2]
CCCCCCCCCCNC(=S)NCCCC[C@H](NC(=O)OCc1ccccc1)C(=O)Nc1cccc(O)c1 | > 100 | Active | Dose-dependent effect | Active | 12 | 0.45 | Active | 0.036 | 
CCCCCNC(=S)NCCCC[C@H](NC(=O)OCc1ccccc1)C(=O)Nc1cccc(O)c1 | > 100 | Active |  | Active | 34 | 34 | Active | 1 | 
CNC(=S)NCCCC[C@H](NC(=O)OCc1ccccc1)C(=O)Nc1cccc(O)c1 | > 100 |  |  |  |  | > 100 |  | > 100 | 
CCCCCCNC(=S)NCCCC[C@H](NC(=O)OCc1ccccc1)C(=O)Nc1ccccc1 |  |  |  |  |  | 30 |  | 0.64 | 
NC(=O)C1CCCc2c1[nH]c1ccc(Cl)cc21 (configuration not stated) |  |  |  | Active |  |  |  |  | 
CCCCCCCCNC(=S)NCCCC[C@H](NC(=O)OCc1ccccc1)C(=O)Nc1cccc(O)c1 | > 100 |  |  |  | 8 | 1 |  | 0.12 | 
CCCCCCCCCCCCNC(=S)NCCCC[C@H](NC(=O)OCc1ccccc1)C(=O)Nc1cccc(O)c1 | > 100 |  |  |  | 17 | 1 |  | 0.06 | 

Further lines, with some results ahead:

IC50 [1] [µM] | inhibition [3] | inhibition [4] | inhibition [5] | Ratio IC50 [6] | IC50 [7] [µM] | inhibition [8] | IC50 [9] [µM] | Compound | Activity [2]
> 100 |  |  |  |  |  |  |  | CCCCCCCCCCCCCC(=S)NCCCC[C@H](NC(=O)OCc1ccccc1)C(=O)Nc1ccccc1 | Non-Toxic
 |  |  |  |  | 22 |  | 0.16 | CCCCCCCNC(=S)NCCCC[C@H](NC(=O)OCc1ccccc1)C(=O)Nc1ccccc1 | 
> 200 |  |  |  |  | > 200 |  | 0.081 | CCCCCCCCCCCCNC(=S)NCCCC[C@H](NC(=O)OCc1ccccc1)C(=O)Nc1ccccc1 | 
> 100 | inactive |  | inactive |  | > 100 | inactive | > 100 | CCCNC(=S)NCCCC[C@H](NC(=O)OCc1ccccc1)C(=O)Nc1cccc(O)c1 | 
